Among the data in PubChem BioAssay are viability, differential viability (reversal) and inhibition values, retold here.

Calls of active or inactive are those of the source. Unless noted, no stated cut-off is given here; in the data, active means inhibition above about 30%; inactive means the rest.

Test [1] in a line: reduced viability of SK-BR-3 breast cancer cells – cell-based, 24 h, human, pilot screen (AID 572;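 active means viability at or below 10% of carrier control in both of two separate runs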;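 further: compound exposure lasted between 18 and 24 h rather than exactly 24 h; 100% = carrier-treated control wells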). To be noted: SK-BR-3 viability, CellTiter-Glo luminescence, at 10 µM, stronger effect = lower value.
Test [2] is described as follows: HUVEC growth inhibition – cell-based, human, primary screen (AID 575;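 active means viability at or below 30% in both replicate assays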;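 further: 100% = median of untreated cell wells with 0.1% DMSO on each plate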). To be noted: HUVEC proliferation, CellTiter-Glo luminescence, 72 h; at 10 µM; stronger effect = lower value. In outline:
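Test system: primary human umbilical vein endothelial cells; medium: endothelial basal medium with 2% FBS plus growth supplements; dosing: 10 µM compound only; times: 72 h treatment at 37 °C; signal: CTG luminescence; read-out: % viability relative to median vehicle-well signal on each plate; control set: vehicle and MePR control wells; plate: 384-well, collagen-coated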

Test [3] in a line: H69AR cell proliferation blockers – human, duplicate replicates, primary screen (AID 580;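 active means viability at or under a set limit in both replicates, limit being median viability minus 3 SD, cut at about 48% in these data, passing the limit was not always enough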;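 further: 100% = mean luminescence of untreated wells and 0% = no signal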). To be noted: H69AR lung tumor cells viability, ATP luminescence, 72 h; at 10 µM; stronger effect = lower value.
A short description of test [4]: MRP1 drug-resistance reversers in H69AR cells – cell-based, doxorubicin co-treatment, pilot screen (AID 601;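 active means viability loss from added drug above about 55%, and viability with drug at most 40%, in both replicates, limit read from the data, passing the limit was not always enough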). The conditions noted are these: CellTiter-Glo, 72 h, at 10 µM; for differential viability (reversal): stronger effect = higher value.
Test [5] can be described thus: yeast transport mutant growth inhibition pilot in 384-well plates, post-Golgi transport modulator project (AID 636; in the data active means inhibition above about 31%). The conditions noted are these: absorbance 615 nm, about 18 h, stronger effect = higher value.
A short description of test [6]: growth suppression of yeast trafficking mutant, preliminary HTS, modulators of trafficking downstream of Golgi apparatus project, 1536-format plate, OD 615 nm (AID 637). The conditions noted are these: yeast transport mutant growth, absorbance 615 nm, 18 h; stronger effect = higher value.
The mark [7] stands for this setting: H69AR cells + 2 uM doxorubicin, measured here: viability with 2 uM doxorubicin, stronger effect = lower value.
Setting [8] is: H69AR cells, compound alone cytotoxicity.

Turning to `O=C(NCc1ccco1)c1cc2sccc2n1Cc1ccccc1`, the viability in test [1] is 131% (inactive); in test [2], 97.3% (inactive); in test [3] it was 71.2% (inactive); in test [4] (setting [7]) it was 89.7%; in test [4] (setting [8]), 71.2%. Besides, the differential viability (reversal) in test [4] (H69AR cells + 2 uM doxorubicin) was -18.5% (inactive). Moreover, the inhibition in test [5] was 3.01% (inactive); in test [6] it was 14.2% (inactive).
As for `CC(C)(C)NCC(O)COc1cccc2c1C[C@H](O)[C@H](O)C2` (some centres undefined), the viability was 82% (inactive) in test [1]; 85.3% (inactive) in test [2]; 97.1% (inactive) in test [3]; 92.8% in test [4] (setting [7]); 97.1% in test [4] (setting [8]). In addition, the differential viability (reversal) in test [4] (H69AR cells + 2 uM doxorubicin) is 4.26% (inactive). For the same molecule, the inhibition in test [5] is 2.86% (inactive); in test [6], 1.83% (inactive).
As for `CC(C)c1cc(C(=O)Nc2cccnc2)no1`, the viability in test [1] is 110% (inactive); in test [2] it was 105% (inactive); in test [3], 97.3% (inactive); in test [4] (setting [7]), 98.2%; in test [4] (setting [8]), 97.3%. In addition, the differential viability (reversal) in test [4] (H69AR cells + 2 uM doxorubicin) is -0.865% (inactive). Besides, the inhibition was -7.73% (inactive) in test [5] and -0.18% (inactive) in test [6].
Regarding `CC(=O)c1ccc(NC(=O)CCc2c(C)nc3ncnn3c2C)cc1`, the viability in test [1] was 100% (inactive); in test [2], 87.5% (inactive); in test [3] it was 93.1% (inactive); in test [4] (setting [7]), 87.1%; in test [4] (setting [8]), 93.1%. Moreover, in test [4] (H69AR cells + 2 uM doxorubicin), the differential viability (reversal) was 6.04% (inactive). The inhibition is -1.3% (inactive) in test [5] and -5.08% (inactive) in test [6].
Regarding `COc1ccccc1-n1cnc2cc(NS(=O)(=O)c3ccccc3)ccc21`, the viability is 62% (inactive) in test [1]; 101% (inactive) in test [2]; 87.1% (inactive) in test [3]; 87.8% in test [4] (setting [7]); 87.1% in test [4] (setting [8]). Further, in test [4] (H69AR cells + 2 uM doxorubicin), the differential viability (reversal) is -0.69% (inactive). Besides, the inhibition was -3.15% (inactive) in test [5] and -6.55% (inactive) in test [6].
Consider `CC1=C(C)C(=O)C(CCCCC#CCCCC#CCO)=C(C)C1=O`, for which the viability was 62% (inactive) in test [1]; 78.8% (inactive) in test [2]; 56.6% (inactive) in test [3]; 32.8% in test [4] (setting [7]); 56.6% in test [4] (setting [8]). Besides, the differential viability (reversal) in test [4] (H69AR cells + 2 uM doxorubicin) was 23.8% (inactive). Also, the inhibition in test [5] was 2.99% (inactive); in test [6] it was -1.5% (inactive).
On to `COC(=O)c1cccc(Nc2cc(C)nc(-c3ccccc3O)n2)c1`, for which the viability in test [1] is 69% (inactive); in test [2] it was 62.3% (inactive); in test [3], 64.4% (inactive); in test [4] (setting [7]), 70.7%; in test [4] (setting [8]) it was 64.4%. The differential viability (reversal) in test [4] (H69AR cells + 2 uM doxorubicin) was -6.26% (inactive). The inhibition in test [5] is 0% (inactive); in test [6] it was 2.18% (inactive).
Consider `Cc1ccc(NC2=NCC(=O)N2c2ccc3c(c2)OCCO3)c(C)c1`, for which the viability in test [1] is 84% (inactive); in test [2], 95.7% (inactive); in test [3], 99.4% (inactive); in test [4] (setting [7]), 98.7%; in test [4] (setting [8]) it was 99.4%. Further, in test [4] (H69AR cells + 2 uM doxorubicin), the differential viability (reversal) is 0.67% (inactive). Also, the inhibition in test [5] is -6.16% (inactive); in test [6] it was -2.9% (inactive).
As to `NS(=O)(=O)c1ccc(CCNC(=O)CCC2COc3ccccc3O2)cc1` (centres undefined), the viability in test [1] was 90% (inactive); in test [2], 105% (inactive); in test [3] it was 95.8% (inactive); in test [4] (setting [7]), 87.5%; in test [4] (setting [8]), 95.8%. In test [4] (H69AR cells + 2 uM doxorubicin), the differential viability (reversal) was 8.33% (inactive). For the same molecule, the inhibition in test [5] was -5.62% (inactive); in test [6], 0.16% (inactive).
With `COc1ccc(N2C(=O)c3cccc4cccc(c34)C2=O)nn1`, the viability in test [1] is 82% (inactive); in test [2] it was 90.8% (inactive); in test [3] it was 92.3% (inactive); in test [4] (setting [7]), 100%; in test [4] (setting [8]), 92.3%. Besides, in test [4] (H69AR cells + 2 uM doxorubicin), the differential viability (reversal) was -7.67% (inactive). The inhibition in test [5] is -5.89% (inactive); in test [6], 5.09% (inactive).
On to `COc1cc(CC(=O)Oc2ccc3c(c2)OCO3)cc(OC)c1OC`, for which the viability in test [1] was 98% (inactive); in test [2], 104% (inactive); in test [3] it was 84.8% (inactive); in test [4] (setting [7]), 84.2%; in test [4] (setting [8]), 84.8%. Further, the differential viability (reversal) in test [4] (H69AR cells + 2 uM doxorubicin) is 0.695% (inactive). The values for the inhibition in test [5] and in test [6] were -2.93% (inactive) and 2.91% (inactive), respectively.
`Cc1nc(CCNS(=O)(=O)c2cccs2)cs1`: the viability is 86% (inactive) in test [1]; 105% (inactive) in test [2]; 97.5% (inactive) in test [3]; 86% in test [4] (setting [7]); 97.5% in test [4] (setting [8]). Also, the differential viability (reversal) in test [4] (H69AR cells + 2 uM doxorubicin) was 11.5% (inactive). In addition, the results for the inhibition in test [5] and in test [6] were 7.92% (inactive) and -12.8% (inactive), respectively.
On to `CCn1c(SCC(N)=O)nnc1-c1ccc(S(=O)(=O)N2CCN(C)CC2)cc1`, for which the viability in test [1] was 97% (inactive); in test [2], 105% (inactive); in test [3], 95.8% (inactive); in test [4] (setting [7]) it was 86.6%; in test [4] (setting [8]), 95.8%. Besides, the differential viability (reversal) in test [4] (H69AR cells + 2 uM doxorubicin) is 9.21% (inactive). The inhibition in test [5] is 2.93% (inactive); in test [6], 6.73% (inactive).
`CCc1nnc(NC(=O)C2Cc3ccccc3CN2S(=O)(=O)c2cccs2)s1` (centres undefined): the viability was 109% (inactive) in test [1]; 89% (inactive) in test [2]; 68.1% (inactive) in test [3]; 84.5% in test [4] (setting [7]); 68.1% in test [4] (setting [8]). Besides, the differential viability (reversal) in test [4] (H69AR cells + 2 uM doxorubicin) is -16.4% (inactive). The inhibition in test [5] is -2.34% (inactive); in test [6], -3.28% (inactive).
Take `CSc1nnc(-c2cnccn2)n1Cc1ccccc1`: the viability in test [1] was 96% (inactive); in test [2] it was 92.5% (inactive); in test [3], 102% (inactive); in test [4] (setting [7]) it was 95.7%; in test [4] (setting [8]), 102%. The differential viability (reversal) in test [4] (H69AR cells + 2 uM doxorubicin) was 6.43% (inactive). Moreover, the inhibition was -2.88% (inactive) in test [5] and 0.73% (inactive) in test [6].
As to `Cc1cc(C)cc(OCC(=O)NC2=NCCS2)c1`, the viability in test [1] is 100% (inactive); in test [2], 87.5% (inactive); in test [3], 96.1% (inactive); in test [4] (setting [7]) it was 93.3%; in test [4] (setting [8]), 96.1%. In test [4] (H69AR cells + 2 uM doxorubicin), the differential viability (reversal) was 2.82% (inactive). Besides, the inhibition in test [5] was 0.39% (inactive); in test [6], 1.48% (inactive).
`Cc1[nH]nc2c1C(CCc1ccccc1)C(C#N)=C(N)O2` (centres undefined): the viability in test [1] was 104% (inactive); in test [2], 94.2% (inactive); in test [3], 90.2% (inactive); in test [4] (setting [7]) it was 92.9%; in test [4] (setting [8]), 90.2%. The differential viability (reversal) in test [4] (H69AR cells + 2 uM doxorubicin) is -2.73% (inactive). For the same molecule, the inhibition in test [5] was 4.11% (inactive); in test [6] it was 15.8% (inactive).
For `NS(=O)(=O)c1cc2c(cc1Cl)NC(CSCc1ccccc1)=NS2(=O)=O`, the viability in test [1] is 115% (inactive); in test [2], 89.2% (inactive); in test [3], 92.6% (inactive); in test [4] (setting [7]) it was 89.6%; in test [4] (setting [8]) it was 92.6%. For the same molecule, in test [4] (H69AR cells + 2 uM doxorubicin), the differential viability (reversal) is 2.97% (inactive). The values for the inhibition in test [5] and in test [6] were -4.29% (inactive) and 0.67% (inactive), respectively.
